Reference: ChEMBL document CHEMBL1932958, “Analogs of pentamidine as potential anti-Pneumocystis chemotherapeutics” (Eur J Med Chem, 2012)

Experiments:
A549 = experiment: Cytotoxicity against human A549 cells; format: cell-based
Pneumocystis carinii = experiment: Antipneumocystis activity against Pneumocystis carinii assessed as reduction of ATP level after 72 hrs by bioluminescent assay; format: functional, organism-based
How it was run: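 P. carinii from corticosteroid-immunosuppressed male CD rat lungs (methylprednisolone 20 mg/kg weekly, inoculated intratracheally or intranasally), cryopreserved, thawed at 37°C, 5 × 10^7 nuclei/ml in RPMI-1640 with 20% calf serum; 5% CO2, 37 °C. Screened at 100 µg/ml; titrated if ATP fell ≥50%. ATPlite luciferin-luciferase luminescence at 72 h; triplicate wells, 3 assays, two batches; IC50 by linear regression of % ATP decrease vs log concentration.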

[1] = Cytotoxicity against rat L2 cells; format: cell-based

Compound	IC50 (A549) [µg/mL]	IC50 (Pneumocystis carinii) [µM]	IC50 [1] [µg/mL]
CN(CCOc1ccc(C(=N)N)cc1)CCOc1ccc(C(=N)N)cc1.Cl.Cl	> 100	1.73	> 100
COc1cc(C(=N)N)ccc1OCCN(C)CCOc1ccc(C(=N)N)cc1OC.Cl.Cl	> 100	3.41	> 100
COc1cc(C(=N)N)cc(OC)c1OCCN(C)CCOc1c(OC)cc(C(=N)N)cc1OC.Cl.Cl	> 100	6.26	> 100
CN(CCCCCN(C)c1ccc(C(=N)N)cc1)c1ccc(C(=N)N)cc1.Cl.Cl	> 100	1.99	47.1
Cl.Cl.N=C(N)c1ccc(NCCOCCNc2ccc(C(=N)N)cc2)cc1	> 100	1.11	36.9
Cl.Cl.N=C(N)c1ccc(OCCOCCOc2ccc(C(=N)N)cc2)cc1	> 100	2.13	> 100
COc1cc(C(=N)N)ccc1OCCOCCOc1ccc(C(=N)N)cc1OC.Cl.Cl	> 100	4.21	> 100
COc1cc(C(=N)N)cc(OC)c1OCCOCCOc1c(OC)cc(C(=N)N)cc1OC.Cl.Cl	> 100	13	> 100
COc1cc(C(=N)N)cc(OC)c1OCCCCCOc1c(OC)cc(C(=N)N)cc1OC.Cl.Cl	> 100	3	17.8
Cl.Cl.N=C(N)c1ccc(OCCSCCOc2ccc(C(=N)N)cc2)cc1	> 100	1.18	> 100
Cl.Cl.N=C(N)c1ccc(OCCN(CCOc2ccc(C(=N)N)cc2)S(=O)(=O)c2ccccc2)cc1	> 100	1.33	> 100
COc1cc(C(=N)N)ccc1OCCN(CCOc1ccc(C(=N)N)cc1OC)S(=O)(=O)c1ccccc1.Cl.Cl	> 100	2.66	> 100
COc1cc(C(=N)N)cc(OC)c1OCCN(CCOc1c(OC)cc(C(=N)N)cc1OC)S(=O)(=O)c1ccccc1.Cl.Cl	> 100	4.4	> 100
COc1cc(C(=N)N)ccc1OCCN(CCOc1ccc(C(=N)N)cc1OC)S(=O)(=O)c1ccc(NC(C)=O)cc1.Cl.Cl	> 100	3.71	> 100
COc1cc(C(=N)N)cc(OC)c1OCCN(CCOc1c(OC)cc(C(=N)N)cc1OC)S(=O)(=O)c1ccc(N)cc1.Cl.Cl	> 100	4.16	> 100
Cl.Cl.N=C(N)c1ccc(C(=O)NCCCNC(=O)c2ccc(C(=N)N)cc2)cc1	> 100	2.99	> 100
Cl.Cl.N=C(N)c1ccc(C(=O)NCCCCNC(=O)c2ccc(C(=N)N)cc2)cc1	> 100	3.58	> 100
Cl.Cl.N=C(N)c1ccc(C(=O)NCCCCCNC(=O)c2ccc(C(=N)N)cc2)cc1	> 100	14.3	> 100
Cl.Cl.N=C(N)c1ccc(C(=O)NCCCCCCNC(=O)c2ccc(C(=N)N)cc2)cc1	> 100	9.15	> 100
